A short description of experiment [1]: reduced viability of SK-BR-3 breast cancer cells – cell-based, 24 h, human, pilot screen (AID 572;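 active = viability at or below 10% of carrier control in both of two separate runs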;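 also: compound exposure lasted between 18 and 24 h rather than exactly 24 h; 100% = carrier-treated control wells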). To be noted: SK-BR-3 viability, CellTiter-Glo luminescence, at 10 µM, stronger effect = lower value. In general terms: Cellular ATP, detected with luciferase, serves as a proxy for viable cell number.
Experiment [2] in a line: HUVEC growth inhibition – cell-based, human, primary screen (AID 575).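 Also: 100% = median of untreated cell wells with 0.1% DMSO on each plate.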 To be noted: HUVEC proliferation, CellTiter-Glo luminescence, 72 h; at 10 µM; stronger effect = lower value. The method in brief:
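Assay system: primary human umbilical vein endothelial cells / Buffer or medium: endothelial basal medium with 2% FBS plus growth supplements / Compound dosing: one dose, 10 µM final, 0.1% DMSO / Timing: 72 h treatment at 37 °C / Signal: CTG luminescence / Benchmarks: 32 DMSO-only cell-control wells (high), 32 MePR drug-control wells (low) per plate / Plate: collagen-coated 384-well format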

A short description of experiment [3]: H69AR cell proliferation blockers – human, duplicate replicates, primary screen (AID 580;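 active = viability at or under a set limit in both replicates, limit being median viability minus 3 SD, cut at about 48% in these data, passing the limit was not always enough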;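 also: 100% = mean luminescence of untreated wells and 0% = no signal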). To be noted: H69AR lung tumor cells viability, ATP luminescence, 72 h; at 10 µM; stronger effect = lower value.
Experiment [4] is described as follows: MRP1 drug-resistance reversers in H69AR cells – cell-based, doxorubicin co-treatment, pilot screen (AID 601;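 active = viability loss from added drug above about 55%, and viability with drug at most 40%, in both replicates, limit read from the data, passing the limit was not always enough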). To be noted: CellTiter-Glo, 72 h, at 10 µM; for differential viability (reversal): stronger effect = higher value.
Experiment [5] in a line: yeast transport mutant growth inhibition pilot in 384-well plates, post-Golgi transport modulator project (AID 636; in the data active = inhibition above about 31%). To be noted: absorbance 615 nm, about 18 h, stronger effect = higher value.
Experiment [6] can be described thus: growth suppression of yeast trafficking mutant, preliminary HTS, modulators of trafficking downstream of Golgi apparatus project, 1536-format plate, OD 615 nm (AID 637; in the data active = inhibition above about 30%). To be noted: yeast transport mutant growth, absorbance 615 nm, 18 h; stronger effect = higher value.
Where [7] appears, read: H69AR cells + 2 uM doxorubicin, measured here: viability with 2 uM doxorubicin, stronger effect = lower value.
[8] abbreviates: H69AR cells, compound alone cytotoxicity.

18 compounds from PubChem BioAssay can be followed below.

Active and inactive are the calls of the source.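 The calls were made as follows, unless noted: active = viability at or below 30% in both replicate assays; inconclusive = viability at or below 30% in just one of the two assays; inactive = the rest.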

Consider `COc1cccc(C=Nc2ccc3c(c2)OCCO3)c1O`, for which the viability – broadly, a read-out of living cells in per cent, often relative to untreated cells – in experiment [1] was 115% (inactive); in experiment [2] it was 79.2% (inactive); in experiment [3], 83% (inactive); in experiment [4] (setting [7]), 95%; in experiment [4] (setting [8]), 83%. In addition, in experiment [4] (H69AR cells + 2 uM doxorubicin), the differential viability (reversal) was -12% (inactive). The values for the inhibition in experiment [5] and in experiment [6] were 1.95% (inactive) and -0.33% (inactive), respectively.

`CCOC(=O)N1CCC(NC(=O)Cn2ncc3c4ccccc4n(C)c3c2=O)CC1`: the viability in experiment [1] is 114% (inactive); in experiment [2], 116% (inactive); in experiment [3], 97.5% (inactive); in experiment [4] (setting [7]), 105%; in experiment [4] (setting [8]) it was 97.5%. Besides, in experiment [4] (H69AR cells + 2 uM doxorubicin), the differential viability (reversal) was -7.6% (inactive). Besides, the inhibition (in general, the change of the read-out against control, counted positive when it falls) was -7.43% (inactive) in experiment [5] and -3.27% (inactive) in experiment [6].

Regarding `CCOc1cc2[nH]c(=O)n(CCC(=O)NCCc3ccc(OC)c(OC)c3)c(=O)c2cc1OCC`, the viability in experiment [1] is 103% (inactive); in experiment [2], 75.4% (inactive); in experiment [3], 96.8% (inactive); in experiment [4] (setting [7]), 79.7%; in experiment [4] (setting [8]), 96.8%. Moreover, the differential viability (reversal) in experiment [4] (H69AR cells + 2 uM doxorubicin) is 17.1% (inactive). In addition, the inhibition in experiment [5] was -3.38% (inactive); in experiment [6] it was -0.98% (inactive).

With `C#CCSc1nc(-c2cccs2)ccc1C#N`, the viability is 91% (inactive) in experiment [1]; 95.1% (inactive) in experiment [2]; 71.4% (inactive) in experiment [3]; 93.9% in experiment [4] (setting [7]); 71.4% in experiment [4] (setting [8]). Besides, the differential viability (reversal) in experiment [4] (H69AR cells + 2 uM doxorubicin) is -22.5% (inactive). In addition, the inhibition is -0.96% (inactive) in experiment [5] and 21.8% (inactive) in experiment [6].

As for `CCOC(=O)c1oc2cc(OCC(N)=O)ccc2c(=O)c1-c1ccc(OC)c(OC)c1`, the viability in experiment [1] is 65% (inactive); in experiment [2], 88.1% (inactive); in experiment [3], 99% (inactive); in experiment [4] (setting [7]), 102%; in experiment [4] (setting [8]), 99%. Also, the differential viability (reversal) in experiment [4] (H69AR cells + 2 uM doxorubicin) is -2.63% (inactive). Besides, the inhibition in experiment [5] was -7.67% (inactive); in experiment [6], -0.55% (inactive).

With `O=C(CCn1c(=O)sc2ccccc21)NCc1ccc2c(c1)OCO2`, the viability in experiment [1] is 75% (inactive); in experiment [2] it was 111% (inactive); in experiment [3] it was 99.9% (inactive); in experiment [4] (setting [7]), 91.5%; in experiment [4] (setting [8]), 99.9%. Moreover, the differential viability (reversal) in experiment [4] (H69AR cells + 2 uM doxorubicin) is 8.43% (inactive). In addition, the inhibition in experiment [5] is -0.81% (inactive); in experiment [6], -2.91% (inactive).

As to `COc1cc(C(=O)OC(C)CN2CCCC2)cc(OC)c1OC` (centres undefined), the viability is 99% (inactive) in experiment [1]; 98.1% (inactive) in experiment [2]; 108% (inactive) in experiment [3]; 97% in experiment [4] (setting [7]); 108% in experiment [4] (setting [8]). Also, the differential viability (reversal) in experiment [4] (H69AR cells + 2 uM doxorubicin) is 11.5% (inactive). In addition, the inhibition in experiment [5] was -3.65% (inactive); in experiment [6] it was 0.55% (inactive).

Consider `CCCCOc1ccc(N(CC(=O)NC2CCCC2)C(=O)CCC(=O)Nc2ccccn2)cc1`, for which the viability in experiment [1] was 101% (inactive); in experiment [2], 71.7% (inactive); in experiment [3], 69.4% (inactive); in experiment [4] (setting [7]), 64.4%; in experiment [4] (setting [8]) it was 69.4%. Besides, the differential viability (reversal) in experiment [4] (H69AR cells + 2 uM doxorubicin) is 5% (inactive). Also, the inhibition in experiment [5] was -1.3% (inactive); in experiment [6], 2.95% (inactive).

As for `CCOC(=O)C1=C(C)NC(C)=C(C(=O)OC)C1c1cccc([N+](=O)[O-])c1` (centres undefined), the viability is 68% (inactive) in experiment [1]; 58% (inactive) in experiment [2]; 83% (inactive) in experiment [3]; 97.7% in experiment [4] (setting [7]); 83% in experiment [4] (setting [8]). Besides, in experiment [4] (H69AR cells + 2 uM doxorubicin), the differential viability (reversal) was -14.7% (inactive). The inhibition in experiment [5] was 5.58% (inactive); in experiment [6], -1.17% (inactive).

As to `CC(C(=O)NC(=O)NC1CCCCC1)N1CCN(c2ccccn2)CC1` (centres undefined), the viability in experiment [1] was 96% (inactive); in experiment [2], 95.6% (inactive); in experiment [3], 104% (inactive); in experiment [4] (setting [7]) it was 88.9%; in experiment [4] (setting [8]) it was 104%. For the same compound, the differential viability (reversal) in experiment [4] (H69AR cells + 2 uM doxorubicin) was 14.7% (inactive). Besides, the values for the inhibition in experiment [5] and in experiment [6] were -2.4% (inactive) and -3.27% (inactive), respectively.

Turning to `COc1ccc2cc3cc(C(=O)NCC4CCCO4)oc3nc2c1` (centres undefined), the viability in experiment [1] was 128% (inactive); in experiment [2], 84.8% (inactive); in experiment [3], 88.1% (inactive); in experiment [4] (setting [7]), 83.4%; in experiment [4] (setting [8]) it was 88.1%. In addition, the differential viability (reversal) in experiment [4] (H69AR cells + 2 uM doxorubicin) was 4.77% (inactive). The inhibition in experiment [5] was 1.69% (inactive); in experiment [6], 3.44% (inactive).

Regarding `CCCc1c(OCCCCc2nn[nH]n2)ccc(C(C)=O)c1O`, the viability in experiment [1] is 77% (inactive); in experiment [2], 67% (inactive); in experiment [3], 84.4% (inactive); in experiment [4] (setting [7]), 105%; in experiment [4] (setting [8]) it was 84.4%. Also, the differential viability (reversal) in experiment [4] (H69AR cells + 2 uM doxorubicin) was -20.6% (inactive). The figures for the inhibition in experiment [5] and in experiment [6] were -1.56% (inactive) and 3% (inactive), respectively.

On to `NC(=O)N1c2ccccc2C=Cc2ccccc21`, for which the viability in experiment [1] was 95% (inactive); in experiment [2] it was 79.4% (inactive); in experiment [3], 107% (inactive); in experiment [4] (setting [7]), 97.1%; in experiment [4] (setting [8]) it was 107%. Besides, the differential viability (reversal) in experiment [4] (H69AR cells + 2 uM doxorubicin) is 9.74% (inactive). The inhibition in experiment [5] is -2.86% (inactive); in experiment [6], 3.17% (inactive).

As to `CN1CCN(S(=O)(=O)c2ccc(NC(=O)Nc3cccc(Cl)c3)cc2)CC1`, the viability is 96% (inactive) in experiment [1]; 4.34% (active) in experiment [2]; 65% (inactive) in experiment [3]; 73.8% in experiment [4] (setting [7]); 65% in experiment [4] (setting [8]). Further, the differential viability (reversal) in experiment [4] (H69AR cells + 2 uM doxorubicin) was -8.79% (inactive). The inhibition was -3.6% (inactive) in experiment [5] and 1.31% (inactive) in experiment [6].

As to `Cc1nn(C)cc1C1C2=C(CC(C)(C)CC2=O)OC2=C1C(=O)CC(C)(C)C2`, the viability in experiment [1] is 74% (inactive); in experiment [2], 110% (inactive); in experiment [3] it was 89.8% (inactive); in experiment [4] (setting [7]), 95.6%; in experiment [4] (setting [8]), 89.8%. Also, in experiment [4] (H69AR cells + 2 uM doxorubicin), the differential viability (reversal) was -5.79% (inactive). The values for the inhibition in experiment [5] and in experiment [6] were -6.62% (inactive) and 0.18% (inactive), respectively.

For the compound `COc1ccc(Cl)cc1NC(=O)CSc1nncn1-c1cccnc1`, the viability in experiment [1] was 92% (inactive); in experiment [2], 102% (inactive); in experiment [3] it was 88.3% (inactive); in experiment [4] (setting [7]), 86.3%; in experiment [4] (setting [8]) it was 88.3%. Moreover, in experiment [4] (H69AR cells + 2 uM doxorubicin), the differential viability (reversal) was 2.01% (inactive). Moreover, the inhibition in experiment [5] was -7.07% (inactive); in experiment [6], -3.27% (inactive).

As to `CCCCc1c(O)nc(SCC(=O)Nc2ccc3c(c2)CCC3)[nH]c1=O`, the viability in experiment [1] was 96% (inactive); in experiment [2] it was 79.7% (inactive); in experiment [3] it was 94.8% (inactive); in experiment [4] (setting [7]), 83.9%; in experiment [4] (setting [8]), 94.8%. The differential viability (reversal) in experiment [4] (H69AR cells + 2 uM doxorubicin) is 10.9% (inactive). Besides, the values for the inhibition in experiment [5] and in experiment [6] were -3.73% (inactive) and -2.91% (inactive), respectively.

`NC(=O)C1CCN(c2nc(-c3ccccc3)nc3ccccc23)CC1`: the viability in experiment [1] was 114% (inactive); in experiment [2], 77.2% (inactive); in experiment [3] it was 66.3% (inactive); in experiment [4] (setting [7]), 69.2%; in experiment [4] (setting [8]) it was 66.3%. Also, the differential viability (reversal) in experiment [4] (H69AR cells + 2 uM doxorubicin) is -2.88% (inactive). The inhibition was -3.15% (inactive) in experiment [5] and -4.03% (inactive) in experiment [6].
